The list is not random: actives were taken first. Their share in the collection is about 2.6%.
RAD52 inh: inhibitors of human RAD52 DNA annealing; P43351; recombinant RAD52 DNA annealing, FRET fluorescence; inhibition, % at 18.7 µM; 360,000 tested, 0.46% active;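 active = every replicate showing at least 50% inhibition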
RAD54 inh: RAD54 (human) branch migration inhibition | Q92698 | RAD54 Holliday junction branch migration, FAM/BHQ fluorescence | inhibition, % at 10.4 µM | 360,000 tested, 0.14% active | AID 602329;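 active = mean normalized replicate activity at least 40 and at least half of replicates scoring 40 or more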;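 also: inhibitors cause a drop in the FAM fluorescence signal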
INS-1E GSIS act: GLuc luminescence reporter in INS-1E cells, primary screen for activators of glucose-dependent secretion of insulin; INS-1E GLuc reporter insulin secretion, 2-3 h; activation, % at 16.6 µM; 370,000 tested, 0.61% active;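 active = lowest replicate activation of at least 40%, so every replicate reaches that level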
E-selectin induc: induces E-selectin expression in human endothelial cells. P16581. HUVEC E-selectin immunofluorescence imaging; normalized: neutral wells 0, TNF-alpha wells 100. activation, % at 7.58 µM. 260,000 tested, 0.37% active;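 active = mean E-selectin-positive cell signal at least 10% of the positive control, reached in at least 60% of replicates, without over 20% cell loss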
Target sequence (P16581 whole entry, looked up): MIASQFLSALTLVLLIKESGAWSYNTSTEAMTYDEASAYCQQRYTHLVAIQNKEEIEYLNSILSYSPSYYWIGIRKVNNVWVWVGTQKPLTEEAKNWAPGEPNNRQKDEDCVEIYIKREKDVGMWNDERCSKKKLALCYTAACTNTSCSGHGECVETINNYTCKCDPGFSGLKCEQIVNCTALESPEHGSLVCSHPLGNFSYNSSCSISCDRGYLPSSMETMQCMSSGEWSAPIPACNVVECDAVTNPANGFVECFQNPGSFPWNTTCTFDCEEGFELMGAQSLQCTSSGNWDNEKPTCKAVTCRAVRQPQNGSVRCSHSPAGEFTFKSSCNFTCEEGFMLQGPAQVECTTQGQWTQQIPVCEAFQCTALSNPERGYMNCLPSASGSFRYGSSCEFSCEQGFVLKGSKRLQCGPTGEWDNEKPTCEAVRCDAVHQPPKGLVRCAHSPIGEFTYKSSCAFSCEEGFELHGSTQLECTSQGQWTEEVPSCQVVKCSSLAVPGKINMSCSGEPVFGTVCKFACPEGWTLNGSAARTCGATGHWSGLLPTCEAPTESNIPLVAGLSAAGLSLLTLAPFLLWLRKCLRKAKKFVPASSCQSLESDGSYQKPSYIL
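assay system = HUVEC, human umbilical vein endothelial cells | input = 3,000 HUVEC seeded per well | medium = EGM-2 growth medium on 0.1% gelatin-coated wells | dosing = one compound dose added by pin transfer | signal = immunofluorescence imaging | read-out basis = % PE-positive cells | control set = TNF-alpha, DMSO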
Ecoli rRNA inh: inhibits bacterial ribosomal RNA function over humanized ribosomes | AID 720706 | E. coli WT GFP vs humanized-ribosome RFP mutants, fluorescence, 24 h; active compounds read low; DMSO median 0, no signal -100 | GFP signal change (wild-type ribosome), % (no concentration beside the values) | 350,000 tested, 1.6% active;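 active = significant combined selectivity score with lowered wild-type GFP, culture density cut under 30%, mutant RFP and density less affected; inactive = any of these conditions unmet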
AF4-AF9 inh: inhibitors of human MLL-AF4/AF9 interaction; P42568; AlphaScreen, biotin-AF4 peptide binding to FLAG-AF9; inhibition, % at 10 µM; 350,000 tested, 0.47% active; AID 651704;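 active = every replicate reaching a set inhibition limit, whatever the replicate mean, cut at about 25% in these data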
Each line names hits and unclear results; the compound was inactive in the other large screens; ! = repeats disagree.

COc1cc(C2SCCS2)cc(Br)c1Oc1ncccc1[N+](=O)[O-]	E-selectin induc 60.6
COc1cccc(/C=N/NC(=O)CCc2ccccc2)c1	Ecoli rRNA inh -21 (no result: E-selectin induc)
CCOC(=O)CC1C(=O)NCCN1Cc1cccs1 (centres undefined)	none
Cc1ccc(N=C2NC(=O)/C(=C/c3cccn3C)S2)cc1C	none (no result: E-selectin induc)
O=C1Nc2ccccc2C(=O)N2C[C@@H](O)C[C@H]12	AF4-AF9 inh 49
C[C@@H]1CCCCO[C@@H](CN(C)Cc2ccc(C(F)(F)F)cc2)[C@@H](C)CN([C@H](C)CO)C(=O)c2cc(N(C)C)ccc2O1	none
COc1ccc2c3c(n(C)c2c1)[C@@H](CO)N(Cc1ccncc1)CC31CN(C(=O)NC(C)C)C1	none (no result: RAD52 inh, RAD54 inh)
COc1ccc(NC(=O)N(C)C[C@@H]2Oc3cc(-c4ccc(C)cc4)ccc3S(=O)(=O)N([C@@H](C)CO)C[C@@H]2C)cc1	none
COc1ccc(CN(C)C[C@H]2OCCCC[C@H](C)Oc3ccc(NS(=O)(=O)c4ccc(F)cc4)cc3C(=O)N([C@H](C)CO)C[C@H]2C)cc1	RAD52 inh 55 (no result: E-selectin induc)
Nc1nnc(SCc2ccc(F)cc2)s1	none (no result: RAD52 inh, INS-1E GSIS act, E-selectin induc, Ecoli rRNA inh, AF4-AF9 inh)
Nc1ccc(C2(c3ccc(N)cc3)c3ccccc3C(=O)c3ccccc32)cc1	Ecoli rRNA inh -31.6 (no result: RAD54 inh)
O=C(NCCc1ccc(Cl)cc1)c1ccc2[nH]c(=O)c(=O)[nH]c2c1	Ecoli rRNA inh -24.6 (no result: E-selectin induc)
C[C@@H]1CN([C@H](C)CO)C(=O)Cc2cc(NS(=O)(=O)c3ccc(Cl)cc3)ccc2O[C@H]1CN(C)Cc1ccc2c(c1)OCO2	none
COc1ccc(CC(=O)OCN2C(=O)c3ccccc3C2=O)cc1OC	INS-1E GSIS act 62 (no result: E-selectin induc)
Fc1ccccc1C1c2[nH]c3ccccc3c2CCN1Cc1cccn1-c1ncccn1 (centres undefined)	AF4-AF9 inh 27 (no result: RAD54 inh, E-selectin induc)
COc1ccc2c3c(n(C)c2c1)[C@H](CO)NCC31CCN(Cc2cc(F)ccc2F)CC1	AF4-AF9 inh 25.5 (no result: RAD54 inh)
O=C(c1ccc2c(c1)OCO2)N1CC(=O)N2[C@H](C1)[C@H](c1ccc(C#Cc3ccccc3)cc1)[C@@H]2CO	none (no result: RAD54 inh)
O=C(NCc1ccccc1)C(c1ccco1)N(C(=O)c1csnn1)C1CC1 (centres undefined)	AF4-AF9 inh 41.0 (no result: E-selectin induc, Ecoli rRNA inh)
O=C(NCCC1=CCCCC1)C(=O)NCC(c1ccco1)N1CCN(c2ccccc2)CC1 (centres undefined)	INS-1E GSIS act 125.9 (no result: RAD52 inh, RAD54 inh, E-selectin induc, Ecoli rRNA inh, AF4-AF9 inh)
Cc1ccccc1C(=O)Nc1ccc(C(=O)N/N=C/c2ccncc2)cc1	Ecoli rRNA inh -29 (no result: RAD54 inh, E-selectin induc)
Cc1noc(C)c1NC(=O)Nc1ccc2c(c1)CC(=O)N([C@H](C)CO)C[C@@H](C)[C@@H](CN(C)S(=O)(=O)c1ccccc1)O2	none
Cc1cc(C)n2c(SCC(=O)Nc3cc(C)on3)nnc2n1	none (no result: RAD52 inh, INS-1E GSIS act, E-selectin induc, Ecoli rRNA inh, AF4-AF9 inh)
CCC(=O)N1[C@@H](CO)[C@@H](c2ccc(-c3ccccc3OC)cc2)C12CN(C(C)=O)C2	none (no result: RAD54 inh)
CC(=O)c1ccc(-c2ccccc2C2=CC(=O)CC(C)(C)C2=O)cc1	none (no result: RAD54 inh)
Fc1ccc(/C=N/c2c(-c3ccc(F)cc3)nc3n2CCS3)cc1	INS-1E GSIS act 62.3 (no result: RAD52 inh, E-selectin induc, Ecoli rRNA inh, AF4-AF9 inh)
COc1ccccc1-c1ccc2c(c1)O[C@@H](CN(C)C(=O)c1ccccc1)[C@@H](C)CN([C@H](C)CO)S2(=O)=O	none
CC(=O)Nc1ccc2c(c1)C(=O)N(C)[C@H]1CC[C@H](CC(=O)Nc3ccc(Cl)cc3)O[C@@H]1CO2	none
NC(=NCCc1c[nH]c2ccccc12)NC(=O)c1ccc(F)cc1	Ecoli rRNA inh -32.9
C[C@@H]1CCCCO[C@@H](CN(C)Cc2ccc(C(F)(F)F)cc2)[C@H](C)CN([C@H](C)CO)C(=O)c2cc(NC(=O)Nc3ccccc3)ccc2O1	none (no result: RAD52 inh, AF4-AF9 inh)
CCCCCCCCCCOC(=O)Cn1c(COc2ccccc2OC)[n+](C)c2ccccc21	RAD52 inh 75.1, INS-1E GSIS act 178.7
Cc1ccc(C(=O)c2ccccc2C(=O)OCC(=O)N2CCCC2)cc1	none
O=c1[nH]nc(-c2ccccc2)c2ccccc12	INS-1E GSIS act 65.9
CCCCc1c(C)nc2ccc(C)cc2c1SCCC(=O)O	E-selectin induc 29 (no result: RAD54 inh, INS-1E GSIS act)
CC1(C)CC(=O)C=C(c2ccccc2-c2ccc(S(C)(=O)=O)cc2)C1=O	INS-1E GSIS act 48.7
Cc1nonc1CN(C)C(=O)c1cc(COc2ccc(F)cc2Cl)on1	none (no result: E-selectin induc)
C[C@H](CO)N1C[C@H](C)[C@H](CN(C)C(=O)Nc2ccc(F)cc2)Oc2ccc(NS(C)(=O)=O)cc2CC1=O	none
O=C(COC(=O)c1nc(Cl)ccc1Cl)Nc1ccccc1OC(F)F	Ecoli rRNA inh -19.1
C[C@@H]1CN([C@H](C)CO)C(=O)Cc2cc(NC(=O)CCC(F)(F)F)ccc2O[C@H]1CN(C)S(=O)(=O)c1ccc(Cl)cc1	none
CN(C)CC(=O)Nc1ccc2c(c1)[C@H]1C[C@@H](CC(=O)NCc3ccccc3)O[C@@H](CO)[C@H]1O2	none
COc1cc(N)c(Cl)cc1C(=O)OCC(=O)NCc1cccs1	E-selectin induc 72.9
COc1ccc(O)c(C(=O)c2cnn(-c3ccccc3)c2)c1	Ecoli rRNA inh -27
O=C(NCC[C@H]1CC[C@H](NS(=O)(=O)c2ccccc2F)[C@H](CO)O1)c1ccc(F)cc1	none
O=C1CC(SCCc2nc3ccccc3[nH]2)C(=O)N1c1ccc(Cl)cc1 (centres undefined)	none (no result: RAD52 inh, INS-1E GSIS act, E-selectin induc, Ecoli rRNA inh, AF4-AF9 inh)
CCCNC(=O)N(C)C[C@H]1Oc2cc(-c3ccccc3F)ccc2S(=O)(=O)N([C@H](C)CO)C[C@H]1C	none (no result: RAD52 inh)
Cc1ccc(S(=O)(=O)N2[C@@H](c3cccc(Cl)c3)C(C(=O)O)=CC[C@H]2c2cccc(C)c2)cc1	Ecoli rRNA inh -22.6 (no result: AF4-AF9 inh)
Cc1ccc(CS(=O)Cc2ccc(C(=O)NCCc3ccccc3)o2)cc1 (centres undefined)	Ecoli rRNA inh -22
COc1ccc(C(=O)C2CCN(C(=S)NCCc3ccc(OC)c(OC)c3)CC2)cc1	Ecoli rRNA inh -24.8 (no result: RAD54 inh)
N#Cc1ccc(-c2ccc(C3[C@@H]4CN(C(=O)Nc5ccc(C(F)(F)F)cc5)C[C@H]3N4)cc2)cc1 (some centres undefined)	RAD52 inh 79.9! (no result: RAD54 inh)
Cc1[nH]c2ccccc2c1CN1CCC(Cc2ccccc2)CC1	Ecoli rRNA inh -42
N#Cc1c(-c2ccccc2Cl)c2c([nH]c1=O)-c1ccccc1OC2	Ecoli rRNA inh -23.9
O=C(COC(=O)c1cccnc1Cl)Nc1ccccc1OC(F)F	none (no result: RAD54 inh)
CC(C)NC(=O)Nc1ccc2c(c1)C(=O)N(C)[C@@H]1CC[C@@H](CC(=O)NCc3ccc(F)cc3)O[C@@H]1CO2	none
CC(C)COCc1ccc(O)c2ncccc12	Ecoli rRNA inh -35 (no result: RAD54 inh, E-selectin induc)
Cc1noc(C)c1S(=O)(=O)Nc1ccc2c(c1)CC(=O)N([C@H](C)CO)C[C@H](C)[C@H](CN(C)C)O2	none
CC(C)n1cc(CN2CCCC(C(=O)Nc3cccc(-c4cc5ccccc5[nH]4)c3)C2)cn1 (centres undefined)	none (no result: E-selectin induc)
C[C@H](CO)N1C[C@H](C)[C@@H](CN(C)C(=O)Nc2ccc(C(F)(F)F)cc2)OCCCC[C@H](C)Oc2ccc(NS(C)(=O)=O)cc2C1=O	none
Cc1ccccc1C1c2[nH]c3ccccc3c2C[C@H]2C(=O)N(C3CC3)CC(=O)N12 (some centres undefined)	E-selectin induc 55 (no result: INS-1E GSIS act)
COc1cccc([C@@H]2CC=C(C(=O)O)[C@H](c3ccc(C)cc3)N2S(=O)(=O)c2ccc(C)cc2)c1	Ecoli rRNA inh -18.5 (no result: E-selectin induc)
CN(CC(=O)Nc1ccc(F)cc1)C(=O)c1cccc(S(=O)(=O)N2CCN(c3ccccc3)CC2)c1	none
COc1ccc2c3c([nH]c2c1)[C@H](CO)N(Cc1ccccc1)CC31CN(C)C1	none (no result: RAD54 inh, AF4-AF9 inh)
O=C(NNS(=O)(=O)c1ccc(Cl)cc1)c1cc(-c2ccccc2)nc2ccccc12	Ecoli rRNA inh -30.8 (no result: E-selectin induc)
CCCC(=O)Nc1ccc2c(c1)OC[C@@H](C)N(C(=O)Cc1cccnc1)C[C@@H](C)[C@H](OC)CN(C)C2=O	none
C[C@H]1CN=C(N(C)C)N1CC1CCCC1	INS-1E GSIS act 54
